Measurements: paper PMC5091360 (Science Advances, 2016)
Ends that are not written are not given here.

What was measured:
FGF receptors = conditions: cited from earlier work
[1] = system: ERK1/2 pathway in lymphatic endothelial cells (LECs); assay: ERK1/2 phosphorylation in lymphatic endothelial cells; format: cell-based, human; conditions: growth factor 100 ng/ml, 10 min, 37°C, 1% DMSO, heparin 10 U/ml
Method in brief: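 Human dermal lymphatic microvascular endothelial cells were cultured overnight in EBM2 with 2% FBS, then starved 18 h in EBM2 with 0.2% BSA. They were stimulated with VEGF-A, VEGF-C or FGF-1, with or without test peptide or scrambled peptide (30 μg/ml). Lysates were immunoblotted for total and phospho-ERK1/2 using infrared-dye secondaries, and the phospho/total intensity ratio was taken. Two experiments were run; ANOVA with Tukey.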

VEGFR-3 = target: T1, VEGFR-3 (Mus musculus, UniProt P35917); assay: competition assay, binding of phage PCAIWF to immobilized VEGFR-3
T1 sequence (P35917 25-770): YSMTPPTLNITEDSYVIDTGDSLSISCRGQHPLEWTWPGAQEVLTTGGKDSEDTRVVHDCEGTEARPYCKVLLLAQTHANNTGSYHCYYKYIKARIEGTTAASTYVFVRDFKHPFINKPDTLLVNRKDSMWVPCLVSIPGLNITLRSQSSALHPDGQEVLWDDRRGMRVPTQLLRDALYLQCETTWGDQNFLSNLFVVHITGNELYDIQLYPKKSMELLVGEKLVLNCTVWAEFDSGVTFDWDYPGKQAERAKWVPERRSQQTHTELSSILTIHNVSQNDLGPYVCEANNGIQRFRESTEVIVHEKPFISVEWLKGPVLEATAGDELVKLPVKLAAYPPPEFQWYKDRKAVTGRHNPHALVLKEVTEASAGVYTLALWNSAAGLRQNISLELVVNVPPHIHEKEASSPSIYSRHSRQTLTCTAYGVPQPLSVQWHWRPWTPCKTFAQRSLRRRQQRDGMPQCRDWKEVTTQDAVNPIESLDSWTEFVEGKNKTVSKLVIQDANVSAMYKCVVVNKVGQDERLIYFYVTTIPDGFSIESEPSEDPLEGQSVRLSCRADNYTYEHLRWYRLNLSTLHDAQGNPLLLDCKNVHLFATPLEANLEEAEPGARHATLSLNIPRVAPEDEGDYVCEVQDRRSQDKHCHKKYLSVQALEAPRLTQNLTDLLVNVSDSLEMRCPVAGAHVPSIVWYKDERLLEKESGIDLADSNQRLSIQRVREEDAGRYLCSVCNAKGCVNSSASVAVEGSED

mouse VEGFR-3 = assay: phage binding assay, immobilized mouse VEGFR-3; conditions: 10^8 TU in 50 μl PBS, 2 hours, room temperature; control insertless phage Fd; colony count or phage-FLISA; triplicate plating
human VEGFR-3 = assay: phage binding assay, immobilized human VEGFR-3; conditions: 10^8 TU in 50 μl PBS, 2 hours, room temperature; control insertless phage Fd; colony count or phage-FLISA; triplicate plating
human VEGFR-1 = assay: FLISA binding assay, NRP-2 to VEGFR-1; conditions: rat NRP-2, FLISA
Method in brief: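 Human VEGFR-1 extracellular domain coated at 200 ng per well in PBS overnight at 4°C, then blocked with Odyssey blocking buffer. Wells incubated with NRP-1 or NRP-2 in PBS with 10% (v/v) DMSO and 10% blocking buffer, with or without peptide (100 μg/ml). Bound NRP detected with goat anti-NRP-1 or anti-NRP-2 serum (1:100), then IRDye 680LT anti-goat, by infrared scanning. Duplicate wells; ANOVA with Tukey.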

[2] = target: T2, recombinant IgD2 domain of human VEGFR-3 (human, UniProt P35916 136-229); assay: ELISA
T2 sequence: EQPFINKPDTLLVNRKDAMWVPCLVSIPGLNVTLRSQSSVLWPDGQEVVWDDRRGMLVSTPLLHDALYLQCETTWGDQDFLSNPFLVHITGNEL

[3] = target: T3, recombinant IgD2-3 domains of human VEGFR-3 (human, UniProt P35916 136-332); assay: ELISA
T3 sequence: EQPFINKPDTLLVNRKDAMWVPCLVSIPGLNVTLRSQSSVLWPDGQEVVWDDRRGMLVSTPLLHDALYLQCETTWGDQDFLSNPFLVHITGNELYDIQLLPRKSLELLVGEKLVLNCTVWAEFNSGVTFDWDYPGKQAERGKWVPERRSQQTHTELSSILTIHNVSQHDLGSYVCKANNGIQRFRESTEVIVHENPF

[4] = target: T4, human VEGFR-3 extracellular domain (Fc fusion) (human, UniProt P35916 25-775); assay: ELISA
T4 sequence: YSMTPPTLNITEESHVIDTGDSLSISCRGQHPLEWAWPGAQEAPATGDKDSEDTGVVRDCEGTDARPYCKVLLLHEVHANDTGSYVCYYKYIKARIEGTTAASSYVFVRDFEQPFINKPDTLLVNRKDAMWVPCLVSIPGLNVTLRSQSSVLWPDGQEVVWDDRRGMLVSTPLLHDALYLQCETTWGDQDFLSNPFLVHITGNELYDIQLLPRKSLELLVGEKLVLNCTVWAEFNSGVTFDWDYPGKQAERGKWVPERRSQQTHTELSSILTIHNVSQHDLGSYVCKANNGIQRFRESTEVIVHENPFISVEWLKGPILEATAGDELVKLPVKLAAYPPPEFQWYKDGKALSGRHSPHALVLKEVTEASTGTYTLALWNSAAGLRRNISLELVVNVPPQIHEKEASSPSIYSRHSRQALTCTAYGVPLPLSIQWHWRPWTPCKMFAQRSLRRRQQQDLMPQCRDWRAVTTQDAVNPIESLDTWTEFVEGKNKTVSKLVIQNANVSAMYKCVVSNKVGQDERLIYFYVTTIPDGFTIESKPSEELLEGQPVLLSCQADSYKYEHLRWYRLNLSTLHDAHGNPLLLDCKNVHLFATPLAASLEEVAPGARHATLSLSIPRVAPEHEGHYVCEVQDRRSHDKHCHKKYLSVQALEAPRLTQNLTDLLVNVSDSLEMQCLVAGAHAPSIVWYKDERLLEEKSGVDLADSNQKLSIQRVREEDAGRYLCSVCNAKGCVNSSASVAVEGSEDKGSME

[5] = target: T5, recombinant mouse VEGFR-3/Fc (mouse, UniProt P35917 25-770); assay: phage binding assay
T5 sequence: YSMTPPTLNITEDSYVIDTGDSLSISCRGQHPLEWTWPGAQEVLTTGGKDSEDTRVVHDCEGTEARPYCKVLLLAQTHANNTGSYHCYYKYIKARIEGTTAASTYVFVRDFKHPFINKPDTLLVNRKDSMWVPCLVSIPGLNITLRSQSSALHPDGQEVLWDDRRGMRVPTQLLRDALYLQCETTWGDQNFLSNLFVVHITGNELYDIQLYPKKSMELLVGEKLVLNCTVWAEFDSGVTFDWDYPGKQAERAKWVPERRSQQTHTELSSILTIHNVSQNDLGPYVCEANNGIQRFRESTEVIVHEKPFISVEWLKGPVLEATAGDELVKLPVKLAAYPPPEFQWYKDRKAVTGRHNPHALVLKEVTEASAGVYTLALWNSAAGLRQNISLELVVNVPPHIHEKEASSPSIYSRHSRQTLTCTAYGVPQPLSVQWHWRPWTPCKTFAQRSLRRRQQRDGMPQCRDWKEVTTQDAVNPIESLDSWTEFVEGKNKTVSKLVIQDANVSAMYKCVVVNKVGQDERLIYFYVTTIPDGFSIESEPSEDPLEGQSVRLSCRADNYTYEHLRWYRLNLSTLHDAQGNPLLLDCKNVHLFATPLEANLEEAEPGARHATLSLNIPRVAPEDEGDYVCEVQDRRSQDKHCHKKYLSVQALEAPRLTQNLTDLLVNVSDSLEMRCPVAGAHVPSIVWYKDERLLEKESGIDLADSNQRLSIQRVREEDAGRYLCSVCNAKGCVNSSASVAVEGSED

[6] = target: T4, human VEGFR-3 extracellular domain (Fc …); assay: phage binding assay
[7] = target: human VEGFR-2 extracellular domain (Fc fusion) (human, UniProt P35968 20-764); assay: ELISA
Sequence of human VEGFR-2 extracellular domain (Fc fusion) (P35968 20-764): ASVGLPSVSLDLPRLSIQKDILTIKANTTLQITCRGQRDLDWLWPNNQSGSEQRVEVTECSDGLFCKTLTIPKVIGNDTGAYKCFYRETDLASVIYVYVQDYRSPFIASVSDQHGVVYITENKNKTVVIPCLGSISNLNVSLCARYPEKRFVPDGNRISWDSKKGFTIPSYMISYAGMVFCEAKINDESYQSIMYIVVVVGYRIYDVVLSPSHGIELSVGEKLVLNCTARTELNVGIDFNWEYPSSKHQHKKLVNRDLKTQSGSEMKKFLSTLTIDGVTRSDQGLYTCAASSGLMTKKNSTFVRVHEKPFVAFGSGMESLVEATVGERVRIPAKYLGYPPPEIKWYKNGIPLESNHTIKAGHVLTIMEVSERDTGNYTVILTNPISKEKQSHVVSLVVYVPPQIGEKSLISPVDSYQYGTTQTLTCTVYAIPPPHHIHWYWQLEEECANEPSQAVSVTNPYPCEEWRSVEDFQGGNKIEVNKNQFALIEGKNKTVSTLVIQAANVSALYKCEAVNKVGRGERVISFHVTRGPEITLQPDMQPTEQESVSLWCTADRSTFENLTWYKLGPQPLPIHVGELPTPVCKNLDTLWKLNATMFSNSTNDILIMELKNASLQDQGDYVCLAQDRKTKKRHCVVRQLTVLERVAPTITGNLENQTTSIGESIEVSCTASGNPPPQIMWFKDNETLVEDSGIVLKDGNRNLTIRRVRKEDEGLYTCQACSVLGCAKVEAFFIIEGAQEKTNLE

[8] = target: human VEGFR-1 extracellular domain (Fc fusion) (human, UniProt P17948 27-758); assay: ELISA
Sequence of human VEGFR-1 extracellular domain (Fc fusion) (P17948 27-758): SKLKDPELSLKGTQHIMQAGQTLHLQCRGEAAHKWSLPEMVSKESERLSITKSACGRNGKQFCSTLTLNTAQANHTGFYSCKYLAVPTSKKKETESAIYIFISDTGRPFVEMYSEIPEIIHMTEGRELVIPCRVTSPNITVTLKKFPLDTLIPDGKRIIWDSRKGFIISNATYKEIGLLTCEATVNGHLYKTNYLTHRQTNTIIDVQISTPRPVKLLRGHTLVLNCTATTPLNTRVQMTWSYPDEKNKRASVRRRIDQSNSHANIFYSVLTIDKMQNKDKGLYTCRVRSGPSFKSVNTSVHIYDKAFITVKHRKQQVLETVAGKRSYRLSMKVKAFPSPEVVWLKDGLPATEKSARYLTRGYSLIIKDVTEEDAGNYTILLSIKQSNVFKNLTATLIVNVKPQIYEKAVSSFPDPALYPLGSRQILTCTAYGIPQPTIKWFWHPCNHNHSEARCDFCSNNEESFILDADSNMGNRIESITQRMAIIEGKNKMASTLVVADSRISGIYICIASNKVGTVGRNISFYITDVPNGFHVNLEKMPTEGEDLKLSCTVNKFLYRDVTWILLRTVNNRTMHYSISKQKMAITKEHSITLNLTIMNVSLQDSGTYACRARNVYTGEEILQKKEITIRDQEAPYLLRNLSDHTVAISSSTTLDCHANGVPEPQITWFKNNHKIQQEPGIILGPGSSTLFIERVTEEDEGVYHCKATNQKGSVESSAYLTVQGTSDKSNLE

For `COc1c(C)c(C(=O)c2ccc(N)c(C(=O)[O-])c2)n2ccccc12.[Na+]` [SSR128129E], the “effect on FGF receptors” value (FGF receptors) is listed as “binds to and prevents the activation of all four FGF receptors” and the “interaction with ligand-binding domain of the FGF receptors” value (FGF receptors) is listed as “does not interact with the ligand-binding domain of the receptors”.

For “FGF-1: fibroblast growth factor, recombinant human ligand”, the “phosphorylation of ERK1/2 upon growth factor stimulation” value [1] was “phosphorylation of ERK1/2 increases”.

In the case of PSAIWF [PSAIWF], the IC50 (VEGFR-3) is reported as roughly 278 µM.

In the case of WVCSGG [phage WVCSGG], the “phage binding to mouse VEGFR-3” value (mouse VEGFR-3) is reported as “both phages bound to mouse and human VEGFR-3” and the “phage binding to human VEGFR-3” value (human VEGFR-3) is reported as “both phages bound to mouse and human VEGFR-3”.

B1: NRP-2: neuropilin, co-receptor for VEGF; rat NRP-2 (protein)
chain: QQDPPCGGRLNSKDAGYITSPGYPQDYPSHQNCEWVVYAPEPNQKIVLNFNPHFEIEKHDCKYDFIEIRDGDSESADLLGKHCGNIAPPTIISSGSVLYIKFTSDYARQGAGFSLRYEIFKTGSEDCSKNFTSPNGTIESPGFPEKYPHNLDCTFTILAKPRMEIILQFLTFDLEHDPLQVGEGDCKYDWLDIWDGIPHVGPLIGKYCGTKTPSKLRSSTGILSLTFHTDMAVAKDGFSARYYLVHQEPPENFQCNAPLGMESGRIANEQISASSTFSDGRWTPQQSRLHGDDNGWTPNVDSNKEYLQVDLRFLTMLTAIATQGAISRETQKGYYVKSYKLEVSTNGEDWMVYRHGKNHKVFQANNDATELVLNKLHTPLLTRFIRIRPQTWHLGIALRLELFGCRVTDAPCSNMLGMLSGLIADTQISASSTREYLWSPSAARLVSSRSGWFPRNPQAQPGEEWLQVDLGTPKTVKGVIIQGARGGDSITAMEARAFVRKFKVSYSLNGKDWEYIQDPRTQQPKLFEGNMHYDTPDIRRFEPVPAQYVRVYPERWSPAGIGMRLEVLGCDWTDSKPTVETLGPTVKSEETTTPYPMDEDATECGENCSFEDDKDLQLPSGFNCNFDFPEETCGWMYDRAKWLQSTWISSANPNDRTFPDDKNFLKLQSDGGREGQFGRLISPPVHLPRSPVCMEFQYQAMGGHGVALQVVREARQESKLLWVIREDQGSEWKHGRIILPSYDMEYQIVFEGVIGKGRSGEISIDDIRISTDVPLENCMEPISAFAVDIPEIHGGEGYEDEIDDDYEGDWNNSSSTSGAGSPSSGKEKSWLYTLDP
With B1 the “NRP-2 binding to VEGFR-1” value (human VEGFR-1) was “strong interaction”.

WVCSGG [synthetic peptide WVCSGG]: binds [2]; binds [3].

PCAIWF [synthetic peptide PCAIWF]: binds [4]; binds [2]; binds [3].

WVCSGG [phage WVCSGG]: binds [5]; binds [6].

PCAIWF [phage PCAIWF]: binds [2]; binds [3]; binds [5]. PCAIWF [phage PCAIWF]: binds [6].

PSAIWF [synthetic peptide PSAIWF]: binds [7]; binds [4]; binds [8].
